Here are results for two compounds from publication PMC9929485 (International Journal for Parasitology: Drugs and Drug …, 2023).

The test system of series [1] is T. gondii tachyzoites. Put plainly: Anti-invasion assessment by qPCR. It is filed as cell-based, Toxoplasma gondii RH strain. In a few lines: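 Vero monolayers were preincubated with 0.625–10.0 μM test compound in DMEM with 1% FBS. Controls were 11.5 μM azithromycin (positive) and no drug (negative). Then 2 × 10^6 fresh tachyzoites were added per well for 2 h. Cells were washed twice with DPBS and kept in DMEM for 24 h. DNA was extracted and the T. gondii 529 bp repeat quantified by qPCR. Inhibition rate is relative to untreated control, from triplicate independent experiments.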
(In general: Quantitative PCR measures a nucleic acid by following its amplification.)

Series [2] relates to T. gondii tachyzoites. The experiment in a line: Anti-proliferation activity by qPCR. It is filed as cell-based, Toxoplasma gondii RH strain. In a few lines: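 Vero monolayers in 6-well plates were infected with 2 × 10^5 tachyzoites per well. After 8 h, test compound (0.625–10.0 μM) or azithromycin was added in DMEM with 1% FBS for 24 h, with a drug-free negative control. Total DNA was extracted and the 529 bp repeat quantified by qPCR. EC50 and therapeutic index were calculated. Values are mean ± SD of at least three independent experiments.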

A short description of series [3]: Cytotoxicity assay. The class given is cell-based. Particulars: African green monkey, Vero cells. The procedure, abridged: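 Vero cells were seeded at 1 × 10^4 per well, grown to monolayer, then exposed for 24 h to 0.78125–100 μM test compound in DMEM with 1% FBS (DMSO <1% v/v), with an untreated control. Viability was read by CCK-8 (1 h, absorbance 450 nm). Survival % = (treated − blank)/(control − blank) × 100. Triplicate independent experiments.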

The test system of series [4] is T. gondii tachyzoites in Vero cells. Put plainly: Plaque assay. It is filed as cell-based, Toxoplasma gondii RH strain. The procedure, abridged:
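Proliferation arm: Vero monolayers were infected with 2 × 10^4 tachyzoites per well for 8 h, then given 0.625–10.0 μM test compound in DMEM with 1% FBS for 24 h. Invasion arm: tachyzoites were pre-exposed to compound, then allowed to infect Vero cells for 2 h. Drug-free controls were included. After 48, 72 or 96 h, cells were PBS-washed, fixed in 4% paraformaldehyde and stained with crystal violet for 10 min. PVs per field and parasites per PV were counted in ≥20 random fields per well (40× objective).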

Series [5] in a line: Safety assay in mice. The class given is in vivo, mouse. Particulars: 5, 10 or 20 mg/kg intraperitoneal, over 7 days. The procedure, abridged: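 BALB/c mice received test compound ip once daily for 7 days at 5, 10 or 20 mg/kg. It was formulated at 2 mg/mL in saline with 10% ethanol and 10% Cremophor EL. Controls received solvent alone or PBS. Clinical toxicity was monitored during dosing and for a further 23 days.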

Series [6] in a line: Pharmacokinetics in mouse plasma. The class given is in vivo. Particulars: female, BALB/c, ip, 20 mg/kg. The procedure, abridged: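 Test compound was formulated at 2 mg/mL in saline with 10% ethanol and 10% Cremophor EL. It was given ip at 20 mg/kg to 9 female BALB/c mice. Blood was sampled at 0, 0.083, 0.25, 0.5, 1, 2, 4, 8, 12 and 24 h and centrifuged at 3000 rpm for 10 min; plasma was stored at −20 °C. The PK model was selected by minimum AIC. Parameters are mean ± SD (n = 3).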

Series [7] relates to T. gondii tachyzoites. The experiment in a line: In vivo activity against T. gondii in infected mice. Also on record: species or system Toxoplasma gondii RH strain in BALB/c mouse. Particulars: 20 mg/kg intraperitoneal once a day for 7 days, P ≤ 0.05. In a few lines:
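BALB/c mice were infected ip with 1 × 10^3 RH tachyzoites. Treatment started 4 h later, ip once daily for 7 days: test compound 20 mg/kg·bw, azithromycin 50 mg/kg·bw (positive control) or PBS. One mL of ascites was aspirated, washed and centrifuged, and DNA extracted. Parasites were quantified by PCR against a standard curve of serially diluted RH tachyzoite DNA (3.00 × 10^6 to 3.00 × 10^3/mL).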

The test system of series [8] is T. gondii tachyzoites in Vero cells. Put plainly: Transmission electron microscopy. Particulars: 5 μM. It is filed as cell-based, Toxoplasma gondii RH strain. The procedure, abridged:
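Vero cells in T25 flasks were infected with 2 × 10^6 tachyzoites for 8 h, then cultured with 5 μM test compound for 8 or 24 h. Cells were detached with TrypLE (2 min), PBS-washed and fixed in 2.5% glutaraldehyde (4 °C, 12 h). Post-fixation used 1% osmium in the dark for 1.5 h. Samples were dehydrated through alcohol and acetone and embedded in Epon. Ultrathin sections were stained with uranyl acetate/lead citrate and examined by TEM.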

For series [9], the system named is T. gondii tachyzoites. Put plainly: Mitochondrial membrane potential. It is filed as cell-based, Toxoplasma gondii RH strain. Particulars: 1 or 5 μM, 8 or 24 h, P ≤ 0.05. In a few lines: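 Tachyzoites inside Vero monolayers were treated with 1 or 5 μM test compound in DMEM for 8 or 24 h. After a PBS wash, cultures were stained with 50 nM MitoTracker Red CMXRos for 20 min. Fluorescence was read on a microplate reader. Triplicate experiments.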

The subject of series [10] is T. gondii tachyzoites. Put plainly: ATP level in tachyzoites. It is filed as cell-based, Toxoplasma gondii RH strain. Particulars: 1 or 5 μM, 8 or 24 h, P ≤ 0.05. The procedure, abridged: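 Infected Vero cultures were exposed to 1 or 5 μM test compound in DMEM for 8 or 24 h. Tachyzoites were then isolated, purified and lysed, and ATP was measured and expressed as μmol/L. Three independent experiments were run.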

The subject of series [11] is T. gondii tachyzoites. Put plainly: ROS production assay. It is filed as cell-based, Toxoplasma gondii RH strain. Particulars: 1 or 5 μM, dose-dependent. The procedure, abridged:
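Infected Vero cultures were treated with 1 or 5 μM test compound or left untreated. Then 2 × 10^6 tachyzoites were isolated and PBS-washed. They were loaded with 7.5 μM CMH2DCFDA for 10 min, washed three times and resuspended in PBS. Fluorescence was read at excitation 488 nm and emission 525 nm. Triplicate experiments.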

The term inhibition denotes the share of the control response that was lost under treatment. For `CC[C@H]1OC(=O)[C@H](C)[C@@H](O[C@H]2C[C@@](C)(OC)[C@@H](O)[C@H](C)O2)[C@H](C)[C@@H](O[C@@H]2O[C@H](C)C[C@H](N(C)C)[C@H]2O)[C@](C)(O)C[C@@H](C)CN(C)[C@H](C)[C@@H](O)[C@]1(C)O` [azithromycin], the inhibition at 11.5 µM in series [1] (Toxoplasma gondii, read-out: anti-invasion inhibition rate) came to 54%. The “inhibition rate on intracellular proliferation of T. gondii tachyzoites” value in series [2] (positive control drug, 24 h, qPCR) worked out at 37.50%.
As a reminder, the IC50 is the concentration that inhibits the measured activity by half. A high value points to weaker potency. For orientation: AUC(0-inf) means the area under the concentration-time curve extrapolated to infinity. A higher AUC(0-inf) goes with more exposure. Usually AUC(0-t) stands for exposure summed from dosing to a finite time, without extrapolation to infinity. Higher therefore signals high exposure. By MRT inf is commonly meant a mean duration of stay, worked out from the concentration-time curve. The MRT last is a mean duration of stay, worked out from the concentration-time curve. As usually defined, the Tmax is the time at which the peak concentration occurs. The half-life is how long it takes for the measured level to halve. Turning to `CCCCCCCc1cc(O)c2ccccc2[n+]1[O-]` [HQNO, 2-Heptyl-4-hydroxyquinoline N-oxide], the IC50 at 24 h in series [3] came out at 33.4 µM. Besides, the “tachyzoite growth (plaques formed)” value in series [4] (0.625–10 μM, after 6 days of incubation) is listed as “dose-dependent inhibition”. Also, the “average number of tachyzoites within the PVs” value in series [4] (P ≤ 0.05) is on record as “decreased”. Moreover, the “invasion and proliferation ability of T. gondii (plaque)” value in series [4] (after 48 h, 72 h, 96 h of incubation, P ≤ 0.05) is recorded as “significantly reduced”. Further, the “PV number vs control” value in series [4] (pre- and post-infection, P ≤ 0.05) is listed as “decreased significantly”. Moreover, the “T. gondii invasion vs control” value in series [1] (0.625–10 μM, P ≤ 0.05) was “significantly inhibited”. For the same compound, in series [2] (0.625–10 μM, concentration-dependent, P ≤ 0.05), the “T. gondii tachyzoite intracellular proliferation vs control” value was “significantly (P ≤ 0.05) inhibited”. Also, in series [5], the “clinical toxicity in mice” value is listed as “no obvious clinical toxicity”. In series [6], this compound yielded an AUC(0-inf) of 3880 ± 308 ng·h/mL, an AUC(0-t) of 3860 ± 301 ng·h/mL, an MRT inf of 1.62 ± 0.464 h and an MRT last of 1.56 ± 0.446 h. In series [6], the Tmax is 4.98 min, the half-life was 1.43 ± 0.393 h and the k el was 0.000135 s⁻¹. Further, the “parasite burden in mouse peritoneum” value in [7] was “significantly decreased”. For the same compound, the “ultrastructure of T. gondii mitochondria (TEM)” value in series [8] (8 h) is reported as “swollen”. Besides, the “ultrastructure of T. gondii (TEM)” value in series [8] (24 h) is on record as “parasite death”. Also, in [8] (Vero host cells), the “effect on mitochondria of host cells around PVs (TEM)” value is “does not affect”. The “ΔΨm in parasites vs control” value in [9] was “significant dose-dependent decreases”. Also, in series [10], the “ATP levels in parasites vs control” value is reported as “significant dose-dependent decreases”. In [11], the “ROS levels in T. gondii vs control” value is on record as “increase”.
